Values after ≈ are worked out from the molar mass of the structure shown.
Key:
Chlamydia trachomatis = assay: In vitro antimicrobial activity against chlamydia trachomatis.; assay type: functional
Staphylococcus aureus [1] = assay: In vitro antimicrobial activity against Staphylococcus aureus X1; assay type: functional
Collinsella aerofaciens = assay: In vitro antimicrobial activity against anaerobic bacteria eubacterium aerofaciens 1235; assay type: functional
Streptococcus pneumoniae [2] = assay: In vivo activity against experimental infections in mice Streptococcus pneumoniae park when administered orally; assay type: functional; conditions: po
Mus musculus [3] = assay: Peripheral plasma levels in mice after oral administration of 50 mg/kg dose for 2 hr; assay type: functional, organism-based; design: dose 50 mg/kg
Method in brief: (§1)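 Mice were given the compound orally and sampled for peripheral plasma at each time point. Plasma was assayed microbiologically against Micrococcus luteus seeded in Antibiotic Medium 1. Inhibition zone sizes were read, and concentrations were calculated from each compound's own standard curve. Each value is the mean of five mice per time point.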

[4] = system: Staphylococcus epidermidis; assay: In vitro antimicrobial activity against aerobic bacteria Streptococcus epi 270; assay type: functional
Staphylococcus aureus [5] = assay: In vitro antimicrobial activity against aerobic bacteria Staphylococcus aureus V41; assay type: functional
[6] = system: Bacteroides thetaiotaomicron; assay: In vitro antimicrobial activity against anaerobic bacteria bacteroides thetaiotaomicron 1438; assay type: functional
[7] = system: Fusobacterium necrophorum; assay: In vitro antimicrobial activity against anaerobic bacteria usobacterium necrophorum 6054A; assay type: functional
Streptococcus [8] = assay: In vitro antimicrobial activity against aerobic bacteria Streptococcus D 9960; assay type: functional
Mus musculus [9] = assay: Peripheral plasma levels in mice after oral administration of 100 mg/kg dose for 0.5 hr; assay type: functional, organism-based; design: dose 100 mg/kg; method in brief: as §1
Phocaeicola vulgatus = assay: In vitro antimicrobial activity against anaerobic bacteria bacteroides vulgatus 1211; assay type: functional
Rattus norvegicus [10] = assay: Peripheral plasma levels in rats after oral administration of 100 mg/kg dose for 1 hr; assay type: functional, organism-based; design: dose 100 mg/kg
Method in brief: (§2)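 Rats received 100 mg/kg orally and were sampled for peripheral plasma. Concentrations were measured by Micrococcus luteus agar-diffusion microbiological assay in Antibiotic Medium 1, with zone sizes converted using the standard curve for the appropriate compound. Each value is the average of three rats per time point.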

Mus musculus [11] = assay: Peripheral plasma levels in mice after oral administration of 100 mg/kg dose for 2 hr; assay type: functional, organism-based; design: dose 100 mg/kg; method in brief: as §1
Staphylococcus aureus [12] = assay: In vivo activity against experimental infections in mice Staphylococcus aureus X1 when administered orally; assay type: functional; conditions: po
Cutibacterium acnes = assay: In vitro antimicrobial activity against anaerobic bacteria propionibacterium acnes 79; assay type: functional
[13] = system: Staphylococcus epidermidis; assay: In vitro antimicrobial activity against Staphylococcus epidermidis EPI1; assay type: functional
Streptococcus pneumoniae [14] = assay: In vivo activity against experimental infections in mice Streptococcus pneumoniae park when administered sc; assay type: functional
Streptococcus [15] = assay: In vitro antimicrobial activity against aerobic bacteria Streptococcus D 8043; assay type: functional
Haemophilus influenzae [16] = assay: In vitro antimicrobial activity against aerobic bacteria Haemophilus influenzae MX366,; assay type: functional
Streptococcus [17] = assay: In vitro antimicrobial activity against aerobic bacteria Streptococcus B 5; assay type: functional
Anaerococcus prevotii = assay: In vitro antimicrobial activity against anaerobic bacteria peptococcus prevoti 1281; assay type: functional
Mus musculus [18] = assay: Peripheral plasma levels in mice after oral administration of 50 mg/kg dose for 4 hr; assay type: functional, organism-based; design: dose 50 mg/kg; method in brief: as §1
Streptococcus pyogenes [19] = assay: In vitro antimicrobial activity against Streptococcus pyogenes C203; assay type: functional
Streptococcus [20] = assay: In vitro antimicrobial activity against aerobic bacteria Streptococcus B 8; assay type: functional
Haemophilus influenzae [21] = assay: In vitro antimicrobial activity against Haemophilus influenzae.; assay type: functional
Staphylococcus aureus [22] = assay: In vitro antimicrobial activity against aerobic bacteria Staphylococcus aureus V140,; assay type: functional
[23] = system: Peptostreptococcus anaerobius; assay: In vitro antimicrobial activity against anaerobic bacteria eubacterium peptostreptococcus anaerobius 1428,; assay type: functional
Streptococcus [24] = assay: In vitro antimicrobial activity against aerobic bacteria Streptococcus C 24; assay type: functional
Streptococcus [25] = assay: In vitro antimicrobial activity against aerobic bacteria Streptococcus D 2041; assay type: functional
Rattus norvegicus [26] = assay: Peripheral plasma levels in rats after oral administration of 100 mg/kg dose for 0.5 hr; assay type: functional, organism-based; design: dose 100 mg/kg; method in brief: as §2
Streptococcus pyogenes [27] = assay: In vivo effective dose against experimental infections in rodent caused by Streptococcus pyogenes C203 when administered sc; assay type: functional
Staphylococcus aureus [28] = assay: In vivo activity against experimental infections in mice Staphylococcus aureus X1 when administered sc; assay type: functional
Mus musculus [29] = assay: Peripheral plasma levels in mice after oral administration of 50 mg/kg dose for 0.25 hr; assay type: functional, organism-based; design: dose 50 mg/kg; method in brief: as §1
Bacteroides fragilis [30] = assay: In vitro antimicrobial activity against anaerobic bacteria bacteroides fragilis 111; assay type: functional
Mus musculus [31] = assay: Peripheral plasma levels in mice after oral administration of 50 mg/kg dose for 0.5 hr; assay type: functional, organism-based; design: dose 50 mg/kg; method in brief: as §1
Rattus norvegicus [32] = assay: Peripheral plasma levels in rats after oral administration of 100 mg/kg dose for 2 hr; assay type: functional, organism-based; design: dose 100 mg/kg; method in brief: as §2
[33] = system: Peptoniphilus asaccharolyticus; assay: In vitro antimicrobial activity against anaerobic bacteria peptococcus asaccharolyticus 1302; assay type: functional
Streptococcus pneumoniae [34] = assay: In vitro antimicrobial activity against Streptococcus pneumoniae; assay type: functional
Streptococcus sanguinis = assay: In vitro antimicrobial activity against aerobic bacteria Streptococcus sanguis MX132; assay type: functional
Mus musculus [35] = assay: Peripheral plasma levels in mice after oral administration of 100 mg/kg dose for 0.25 hr; assay type: functional, organism-based; design: dose 100 mg/kg; method in brief: as §1
Clostridium perfringens = assay: In vitro antimicrobial activity against anaerobic bacteria clostridium perfringens 81,; assay type: functional
[36] = system: Haemophilus parainfluenzae; assay: In vitro antimicrobial activity against aerobic bacteria Haemophilus parainfluenzae 9796; assay type: functional
[37] = system: Prevotella melaninogenica; assay: In vitro antimicrobial activity against anaerobic bacteria bacteroides melaninogenicus 1856,; assay type: functional
Mus musculus [38] = assay: Peripheral plasma levels in mice after oral administration of 50 mg/kg dose for 1 hr; assay type: functional, organism-based; design: dose 50 mg/kg; method in brief: as §1
Mus musculus [39] = assay: Peripheral plasma levels in mice after oral administration of 100 mg/kg dose for 4 hr; assay type: functional, organism-based; design: dose 100 mg/kg; method in brief: as §1
[40] = system: Staphylococcus epidermidis; assay: In vitro antimicrobial activity against aerobic bacteria Streptococcus epi 222; assay type: functional
Haemophilus influenzae [41] = assay: In vitro antimicrobial activity against aerobic bacteria Haemophilus influenzae 465; assay type: functional
[42] = system: Prevotella melaninogenica; assay: In vitro antimicrobial activity against anaerobic bacteria bacteroides melaninogenicus 2736; assay type: functional
Rattus norvegicus [43] = assay: Peripheral plasma levels in rats after oral administration of 100 mg/kg dose for 4 hr; assay type: functional, organism-based; design: dose 100 mg/kg; method in brief: as §2
Staphylococcus aureus [44] = assay: In vitro antimicrobial activity against aerobic bacteria Staphylococcus aureus 513E; assay type: functional
Haemophilus influenzae [45] = assay: In vitro antimicrobial activity against aerobic bacteria Haemophilus influenzae 76; assay type: functional
Streptococcus pneumoniae [46] = assay: In vitro antimicrobial activity against aerobic bacteria Streptococcus pneumoniae B1-438; assay type: functional, streptococcus pneum
Fusobacterium = assay: In vitro antimicrobial activity against anaerobic bacteria fusobacterium symbiosum 1470; assay type: functional
Streptococcus [47] = assay: In vitro antimicrobial activity against aerobic bacteria Streptococcus G Kruder; assay type: functional; conditions: Streptococcus; read-out: MIC
Streptococcus [48] = assay: In vitro antimicrobial activity against aerobic bacteria Streptococcus B 14; assay type: functional
Enterococcus faecium = assay: In vitro antimicrobial activity against Streptococcus faecium X66; assay type: functional, streptococcus fae-cium
Staphylococcus aureus [49] = assay: In vitro antimicrobial activity against aerobic bacteria Staphylococcus aureus X400; assay type: functional
Bacteroides fragilis [50] = assay: In vitro antimicrobial activity against anaerobic bacteria bacteroides fragilis 1936B,; assay type: functional
[51] = In vitro antimicrobial activity against anaerobic bacteria peptostreptococcus intermedius 1264; assay type: functional
Clostridium septicum = assay: In vitro antimicrobial activity against anaerobic bacteria clostridium septicum 1128; assay type: functional
Bacteroides fragilis [52] = assay: In vitro antimicrobial activity against anaerobic bacteria bacteroides fragilis 1877; assay type: functional
Clostridioides difficile = assay: In vitro antimicrobial activity against anaerobic bacteria Clostridium difficile 2994; assay type: functional
Eikenella corrodens = assay: In vitro antimicrobial activity against anaerobic bacteria bacteroides corrodens 1874; assay type: functional
Mus musculus [53] = assay: Peripheral plasma levels in mice after oral administration of 100 mg/kg dose for 1 hr; assay type: functional, organism-based; design: dose 100 mg/kg; method in brief: as §1
Streptococcus pyogenes [54] = assay: In vivo effective dose against experimental infections in rodent caused by Streptococcus pyogenes C203 when administered orally; assay type: functional; conditions: po
Rattus norvegicus [55] = assay: Peripheral plasma levels in rats after oral administration of 100 mg/kg dose for 0.25 hr; assay type: functional, organism-based; design: dose 100 mg/kg; method in brief: as §2
Streptococcus viridans = assay: In vitro antimicrobial activity against aerobic bacteria Streptococcus viridans 9943; assay type: functional
Staphylococcus aureus [56] = assay: In vitro antimicrobial activity against aerobic bacteria Staphylococcus aureus V135; assay type: functional

CC[C@H]1OC(=O)C[C@@H](O)[C@H](C)[C@@H](O[C@@H]2O[C@H](C)[C@@H](O)[C@H](N(C)C)[C@H]2O)[C@@H](CCOc2ccccc2)C[C@@H](C)C(=O)/C=C/C(C)=C/[C@@H]1CO[C@@H]1O[C@H](C)[C@@H](O)[C@@H](OC)[C@H]1OC
MIC (Chlamydia trachomatis): 0.25 mg/L (≈ 0.294 µM) | MIC (Staphylococcus aureus [1]): 0.25 mg/L (≈ 0.294 µM) | MIC (Collinsella aerofaciens): 2 mg/L (≈ 2.35 µM) | ED50 (Streptococcus pneumoniae [2]): > 50 mg/kg | Concentration (Mus musculus [3]): 1.2 µg/mL | MIC [4]: > 128 mg/L | MIC (Staphylococcus aureus [5]): 0.25 mg/L (≈ 0.294 µM) | MIC [6]: 2 mg/L (≈ 2.35 µM) | MIC [7]: 8 mg/L (≈ 9.41 µM) | MIC (Streptococcus [8]): 8 mg/L (≈ 9.41 µM) | Concentration (Mus musculus [9]): 11.5 µg/mL | MIC (Phocaeicola vulgatus): 1 mg/L (≈ 1.18 µM) | Concentration (Rattus norvegicus [10]): 3.4 µg/mL | Concentration (Mus musculus [11]): 6.5 µg/mL | ED50 (Staphylococcus aureus [12]): 17 mg/kg | MIC (Cutibacterium acnes): 8 mg/L (≈ 9.41 µM) | MIC [13]: 0.25 mg/L (≈ 0.294 µM) | ED50 (Streptococcus pneumoniae [14]): > 20 mg/kg | MIC (Streptococcus [15]): 2 mg/L (≈ 2.35 µM) | MIC (Haemophilus influenzae [16]): 16 mg/L (≈ 18.8 µM) | MIC (Streptococcus [17]): 4 mg/L (≈ 4.71 µM) | MIC (Anaerococcus prevotii): 1 mg/L (≈ 1.18 µM) | Concentration (Mus musculus [18]): 0.2 µg/mL | MIC (Streptococcus pyogenes [19]): 0.12 mg/L (≈ 0.141 µM) | MIC (Streptococcus [20]): 8 mg/L (≈ 9.41 µM) | MIC (Haemophilus influenzae [21]): 32 mg/L (≈ 37.6 µM) | MIC (Staphylococcus aureus [22]): 0.25 mg/L (≈ 0.294 µM) | MIC [23]: < 0.5 mg/L | MIC (Streptococcus [24]): 0.25 mg/L (≈ 0.294 µM) | MIC (Streptococcus [25]): 8 mg/L (≈ 9.41 µM) | Concentration (Rattus norvegicus [26]): 3.9 µg/mL | ED50 (Streptococcus pyogenes [27]): 5 mg/kg | ED50 (Staphylococcus aureus [28]): 4.2 mg/kg | Concentration (Mus musculus [29]): 3.2 µg/mL | MIC (Bacteroides fragilis [30]): 1 mg/L (≈ 1.18 µM) | Concentration (Mus musculus [31]): 2.7 µg/mL | Concentration (Rattus norvegicus [32]): 4.8 µg/mL | MIC [33]: 1 mg/L (≈ 1.18 µM) | MIC (Streptococcus pneumoniae [34]): 1 mg/L (≈ 1.18 µM) | MIC (Streptococcus sanguinis): 1 mg/L (≈ 1.18 µM) | Concentration (Mus musculus [35]): 8.9 µg/mL | MIC (Clostridium perfringens): < 0.5 mg/L | MIC [36]: 32 mg/L (≈ 37.6 µM) | MIC [37]: 1 mg/L (≈ 1.18 µM) | Concentration (Mus musculus [38]): 2.4 µg/mL | Concentration (Mus musculus [39]): 1.2 µg/mL | MIC [40]: 0.12 mg/L (≈ 0.141 µM) | MIC (Haemophilus influenzae [41]): 16 mg/L (≈ 18.8 µM) | MIC [42]: 1 mg/L (≈ 1.18 µM) | Concentration (Rattus norvegicus [43]): 5.6 µg/mL | MIC (Staphylococcus aureus [44]): 0.25 mg/L (≈ 0.294 µM) | MIC (Haemophilus influenzae [45]): 16 mg/L (≈ 18.8 µM) | MIC (Streptococcus pneumoniae [46]): > 128 mg/L | MIC (Fusobacterium): 1 mg/L (≈ 1.18 µM) | MIC (Streptococcus [47]): 32 mg/L (≈ 37.6 µM) | MIC (Streptococcus [48]): 16 mg/L (≈ 18.8 µM) | MIC (Enterococcus faecium): 8 mg/L (≈ 9.41 µM) | MIC (Staphylococcus aureus [49]): 0.25 mg/L (≈ 0.294 µM) | MIC (Bacteroides fragilis [50]): 1 mg/L (≈ 1.18 µM) | MIC [51]: 2 mg/L (≈ 2.35 µM) | MIC (Clostridium septicum): < 0.5 mg/L | MIC (Bacteroides fragilis [52]): 1 mg/L (≈ 1.18 µM) | MIC (Clostridioides difficile): < 0.5 mg/L | MIC (Eikenella corrodens): 1 mg/L (≈ 1.18 µM) | Concentration (Mus musculus [53]): 13.1 µg/mL | ED50 (Streptococcus pyogenes [54]): 9 mg/kg | Concentration (Rattus norvegicus [55]): 2.6 µg/mL | MIC (Streptococcus viridans): > 128 mg/L | MIC (Staphylococcus aureus [56]): 0.25 mg/L (≈ 0.294 µM)
